Compound activity: PubChem, several laboratories
PvdQ acylase – P. aeruginosa PvdQ acylase inhibitors, primary screen, biochemical, fluorescence, plate reader and imaging, single point | PvdQ acylase [Pseudomonas aeruginosa LESB58] | inhibition, % at 10 µM | AID 488965, 2010 | purified PvdQ acylase | actives 0.063% (n = 340,000); in the data active = inhibition above about 30%, passing the limit was not always enough;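 also: 0% = vehicle neutral wells and 100% = reference inhibitor wells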
IMP-1 inhibitor – IMP-1 metallo-beta-lactamase inhibitors, primary screen, biochemical, epi-absorbance readout, Pseudomonas aeruginosa enzyme. inhibition, % at 5.6 µM. purified IMP-1, nitrocefin hydrolysis, epi-absorbance fluorescence. actives 0.45% (n = 290,000). AID 1556, 2009. metallo-beta-lactamase IMP-1 (Pseudomonas aeruginosa);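 active = inhibition above the mean plus 3 SD of all compounds in the same screening run, cut at about 4.5% in these data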;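 also: 0% = IMP-1 with DMSO and 100% = DMSO wells lacking enzyme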
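System: Purified recombinant IMP-1 metallo-beta-lactamase enzyme | Measured by: Fluorescence quenching readout, ex 480/em 530 nm | Replication: Singlicate | Incubation: 15 min preincubation plus 25 min reaction at 25 °C | Evaluation: Percent inhibition from optical density relative to buffer-blank wells | Benchmarks: DMSO with and without IMP-1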
VIM-2 inhibitor – VIM-2 metallo-beta-lactamase inhibitors, primary screen, biochemical, epi-absorbance readout, Pseudomonas aeruginosa enzyme. inhibition, % at 5.6 µM. actives 0.89% (n = 290,000). purified VIM-2, nitrocefin hydrolysis, epi-absorbance fluorescence;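 active = inhibition above the mean of all tested compounds plus 3 SD, cutoff set per screening run, cut at about 7.5% in these data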;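 also: red hydrolysis product quenches plate fluorescence so inhibitors raise well fluorescence; 0% = enzyme with DMSO and 100% = DMSO without enzyme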
CR mimetic SO – reduction of superoxide in aged yeast, primary screen, HTS | S. cerevisiae aged cells, superoxide DHE fluorescence; active compounds read low | actives 0.18% (n = 330,000) | superoxide response (% of plate mean), % at 10 µM | AID 2690, 2010;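 active = superoxide response under a set limit, about three screen SD below normal, cut at about 65% in these data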;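 also: yeast aged for seven days with compound at 30 °C before DHE staining; 100% = average MFI of all compound-treated wells on the plate with controls excluded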
PHOSPHO1 block – PubChem AID 1565; Phosphoethanolamine/phosphocholine phosphatase (Homo sapiens), Q8TCT1; recombinant PHOSPHO1, absorbance phosphatase assay; inhibition, % at 13.3 µM; actives 1.1% (n = 290,000); in the data active = inhibition above about 60%
Target sequence (Q8TCT1 whole entry, looked up): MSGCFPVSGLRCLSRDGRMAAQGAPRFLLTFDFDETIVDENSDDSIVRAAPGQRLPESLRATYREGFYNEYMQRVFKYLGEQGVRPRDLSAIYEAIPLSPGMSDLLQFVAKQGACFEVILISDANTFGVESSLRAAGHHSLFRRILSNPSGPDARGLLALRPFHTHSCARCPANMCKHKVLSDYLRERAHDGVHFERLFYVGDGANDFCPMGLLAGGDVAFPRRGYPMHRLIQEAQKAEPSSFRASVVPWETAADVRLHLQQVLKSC
CR mimetic CP – superoxide lowering in aged yeast cells, confirmation, cherry picked compounds; shares compounds with CR mimetic SO; S. cerevisiae aging, superoxide DHE fluorescence; active compounds read low; superoxide response (% of plate), % at 10 µM; actives 1% (n = 850); AID 434994, 2010;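 active = superoxide signal below 65% of the plate average of sample wells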;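 also: cells aged with compound for 7 days at 30 degrees C before staining; 100% equals mean DHE fluorescence of all compound wells on the plate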
DHE counter – DHE quenching or ROS scavenging interference in aged yeast, artefact control for yeast caloric restriction mimetic project, S. cerevisiae BY4741, flow cytometry | shares compounds with CR mimetic SO | DHE fluorescence; active compounds read low | fluorescence response, % at 10 µM | 850 tested, under 10 active | AID 435000, 2010;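 active = fluorescence response below 15%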;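 also: percent of the mean fluorescence averaged over all compound wells on the plate; lower means stronger quenching of DHE signal or ROS scavenging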
* = called active by the depositor; nt = no result given. Shown are actives, neighbours in structure and some others; about 2.2% of the full set was active somewhere.

SMILES | PvdQ acylase | IMP-1 inhibitor | VIM-2 inhibitor | CR mimetic SO | PHOSPHO1 block | CR mimetic CP | DHE counter
CCc1cccc(C)c1NC(=O)COC(=O)c1ccc2c(c1)S(=O)(=O)c1ccccc1C2=O | 8.1 | -3.7 | -3.1 | 58.5* | 2.3 | 93.6 | 96.1
O=C(NC1(Cc2ccccc2)CCN(CCCc2ccccc2)C1=O)c1ccccc1 (configuration not stated) | -13.2 | nt | nt | 91.0 | nt | nt | nt
O=C(CCN1C(=O)C2CC=CCC2C1=O)Nc1ccc(S(=O)(=O)N2CCCCC2)cc1 (configuration not stated) | -11.8 | nt | nt | nt | nt | nt | nt
CCOC(=O)NC(=O)/C(C#N)=N/Nc1c(F)cccc1F | 8.2 | -3.8 | -3.2 | 93.4 | 17.0 | 101.0 | 103.7
Cc1cccc(N2CC(O)(c3cccs3)[N+]3=C2CCCC3)c1 (configuration not stated) | -0.2 | -2.3 | -1.5 | 104.0 | -14.1 | nt | nt
CC(C)Nc1ncnc2c1cnn2-c1ccc(Cl)cc1 | -13.1 | -3.2 | -3.7 | 98.0 | 4.7 | 90.2 | 91.2
COc1cc(C)c(Cl)cc1S(=O)(=O)N1CCCC1 | 1.0 | -3.3 | -3.5 | 100.5 | 8.1 | 102.6 | 90.0
CC(C)(C)Nc1ncnc2c1cnn2-c1ccccc1 | -14.7 | nt | nt | 86.6 | 13.1 | 100.0 | 94.8
CNC(=O)c1cc(Nc2nnc(-c3ccc(C)c(S(N)(=O)=O)c3)c3ccccc23)ccc1OC | -5.6 | 1.5 | 1.8 | 58.2* | 22.9 | 115.2 | 111.3
Cc1nc2cc(-c3ccc(Br)cc3)[nH]n2c(=O)c1Cl | -14.1 | -3.3 | -0.6 | 101.5 | 29.1 | 93.8 | 89.5
Cc1nc2cc(-c3ccc(F)cc3)[nH]n2c(=O)c1C | -14.9 | -2.6 | 1.2 | 94.6 | 14.1 | 108.3 | 93.5
Cc1ccc(-c2nnc(Nc3ccc(C(N)=O)cc3)c3ccccc23)cc1S(=O)(=O)NCC1CCCO1 (configuration not stated) | -4.1 | -2.8 | -1.0 | 95.1 | -7.1 | 112.3 | 100.4
CCN(CC)S(=O)(=O)c1cccc(-c2n[nH]c(=S)n2/N=C/c2ccc(OC(F)F)cc2)c1 | 20.1 | -0.9 | -4.5 | 90.9 | -8.5 | nt | nt
CCS(=O)(=O)N1CCc2nc(-c3ccccc3)sc2C1 | -10.0 | 0.5 | -0.1 | 45.8* | 32.7 | 99.2 | 92.6
CCN(CC)CCCNC(=O)c1cc2c(-c3ccc(Cl)cc3)nn(C)c2s1 | 9.0 | -0.7 | -0.8 | 102.9 | 19.3 | nt | nt
CCOC(=O)NC(=O)/C(C#N)=N\Nc1cccc(OC)c1 | -2.0 | -3.6 | -1.6 | 102.0 | 10.8 | 121.9 | 124.5
Nc1cc(=O)[nH]c(SCC(=O)N2CCC(Cc3ccccc3)CC2)n1 | -8.9 | nt | nt | 77.5 | nt | nt | nt
CCCc1cc(=O)n2[nH]c(-c3ccc(Cl)cc3)cc2n1 | -2.8 | -4.0 | -2.0 | 99.5 | nt | 108.3 | 123.6
N#C/C(=N\Nc1c(Cl)cccc1Cl)C(=O)NN | -21.5 | -3.2 | -2.8 | 94.2 | 7.8 | 110.1 | 118.8
COc1ccc2nnc(-c3ccccc3)n2n1 | -11.2 | -3.9 | 0.6 | 116.0 | -7.1 | nt | nt
O=C(Cc1ccc2c(c1)OCCO2)Nc1cc(C(F)(F)F)ccc1N1CCOCC1 | -17.4 | nt | nt | nt | nt | nt | nt
COc1cc(C)c(Br)cc1S(=O)(=O)N1CCCC1 | -11.2 | 1.1 | -1.4 | 101.9 | -26.6 | 100.0 | 95.0
COC(=O)c1cc(N=CC2=C(O)CC(C)(C)CC2=O)cc(C(=O)OC)c1 | 0.4 | -3.0 | -6.8 | 95.8 | 11.1 | nt | nt
COC(=O)c1cc(S(=O)(=O)N(C)C2CCCCC2)c[nH]1 | -5.6 | -1.9 | -3.2 | 118.3 | 26.6 | nt | nt
CC(C)OC(=O)c1ccc2nc3ccccc3nc2c1 | -3.3 | -4.7 | -0.6 | 53.1* | 15.6 | 82.7 | 101.2
SMILES | PvdQ acylase | IMP-1 inhibitor | VIM-2 inhibitor | CR mimetic SO | PHOSPHO1 block | CR mimetic CP | DHE counter
CC(=O)Nc1ccc(Nc2nnc(-c3ccc(C)c(S(N)(=O)=O)c3)c3ccccc23)cc1 | -9.0 | -0.4 | 1.6 | 90.2 | 28.4 | 105.9 | 89.9
CCN(C[C@H]1N[C@@](CC)(C(=O)OC)[C@H]2C(=O)N(Cc3ccccc3)C(=O)[C@@H]12)C(=O)c1ccccc1 | -5.7 | nt | nt | 98.3 | nt | nt | nt
CC(=O)Nc1ccc(S(=O)(=O)N2CCCC2)cc1 | -9.0 | -3.4 | -2.2 | 101.0 | nt | 98.4 | 114.6
Cc1nc2ccc(NC(=O)c3nn(CC(C)C)c(=O)c4ccccc34)cc2s1 | -8.1 | -2.6 | -1.3 | 56.5* | -6.0 | 114.3 | 121.7
CC(=O)C1=C(O)C(=O)N(CCc2ccccc2)C1c1ccccc1[N+](=O)[O-] (configuration not stated) | -9.5 | -2.5 | -2.0 | 58.6* | -7.4 | 107.2 | 96.8
O=C(CCC(=O)c1cccs1)NCc1ccccc1Cl | -7.7 | nt | nt | 107.0 | nt | nt | nt
CC(C)=CCC/C(C)=C/CNC(=O)C[C@H]1C[C@H](C(=O)N2CCCCC2)[C@@]2(C)c3[nH]c4cc(CCC(=O)N(C)C)ccc4c3CCN2C1=O | -4.2 | nt | nt | 88.5 | nt | nt | nt
Cc1cc(-c2ccc(Cl)cc2)n2nc(C)cc2n1 | -12.9 | -1.8 | 0.2 | 102.4 | nt | nt | nt
CNC(=O)COc1ccc(Nc2nnc(-c3ccc(C)c(S(N)(=O)=O)c3)c3ccccc23)cc1 | -2.2 | -0.7 | -1.0 | 41.8* | 37.3 | 101.4 | 92.0
Cc1ccc(CNC(=O)c2cc(Cl)cc(Cl)c2)n1C | -6.2 | -2.9 | 0.6 | 108.5 | 36.0 | nt | nt
Cc1ccc(-c2nnc(Nc3ccc4c(c3)OCO4)c3ccccc23)cc1S(N)(=O)=O | -10.8 | -3.7 | -0.9 | 109.7 | 4.1 | 98.6 | 94.2
O=c1cc(-c2ccccc2)nc2cc(-c3ccc(Br)cc3)[nH]n12 | 12.5 | 0.2 | -1.6 | 52.6* | 39.4 | 95.0 | 95.7
COCC(=O)Nc1ccc(S(=O)(=O)N2CCCC2)cc1 | -12.0 | -1.8 | -3.3 | 88.0 | 2.0 | 99.4 | 100.5
O=S(=O)(c1cccs1)N1CCC2(CC1)OCCN2S(=O)(=O)c1ccccc1 | -10.7 | nt | nt | 94.1 | nt | nt | nt
Cc1ccc2cc(C(c3nnnn3C3CCCC3)N3CCN(c4ccc(F)cc4)CC3)c(=O)[nH]c2c1 (configuration not stated) | -14.0 | -0.3 | -0.7 | 102.3 | -18.9 | nt | nt
CCN1CCc2nc(N)sc2C1 | -2.0 | -0.1 | -4.4 | 65.3* | -76.8 | 112.4 | 109.3
CC(C)OC(=O)c1ccc(NC(=O)c2ccccc2)cc1 | 5.7 | -6.2 | -3.3 | 110.2 | -23.9 | nt | nt
O=C(Cn1ccc(NC(=O)OCc2ccccc2)nc1=O)NCCCn1ccnc1 | -5.4 | nt | nt | 98.8 | nt | nt | nt
CCc1ccc(NC(=O)CCS(=O)(=O)c2ccc(Cl)cc2)cc1 | 21.8 | -0.9 | -0.4 | 51.4* | 39.4 | 84.0 | 95.1
CCN1C(=O)c2ccc(C(=O)Nc3ccc(O)cc3C)cc2C1=O | -1.8 | 0.1 | 1.1 | 99.8 | 19.0 | nt | nt
Cc1cc(OCC(=O)NCc2cccnc2)c2c(C)cc(=O)oc2c1 | 0.4 | -1.7 | 1.7 | 88.2 | 39.9 | nt | nt
CC(=O)Nc1ccc(S(=O)(=O)N(C)c2ccccc2)cc1 | -8.0 | -2.7 | -1.5 | 103.5 | -18.5 | 107.9 | 90.3
Fc1ccc(Cn2nnc3ccccc32)cc1 | -16.0 | -1.7 | -1.1 | 64.1* | 32.6 | 93.9 | 92.5
C=CCn1c2ccccc2c2nnc(SCCCn3c(=O)[nH]c4ccccc43)nc21 | -12.8 | -0.6 | 6.0 | nt | -4.0 | nt | nt
